TCR CD3 inh = inhibitors of human TCR-CD3 interaction. inhibition, % at 9.4 µM. TAMRA-labeled TCR probe fluorescence, biochemical. hit rate 0.37% among 360,000; in the data active = inhibition above about 19%;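 note: recombinant mutant TCR 2C K166C tagged with TAMRA read by polarization; 0% = receptor in buffer alone and 100% = receptor with positive control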
ABHD4 inh = inhibitors of mouse ABHD4 | Q8VD66 | purified mABHD4, FP-Rh probe fluorescence polarization | inhibition, % at 8.92 µM | hit rate 0.54% among 370,000;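 active = inhibition exceeding the mean over every tested compound plus 3 SD, cut at about 30% in these data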;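 note: 0% = plate median of compound wells and 100% = S159A mutant with DMSO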
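Test system: mouse ABHD4 enzyme, wild type. Reagent: FP-Rh fluorescent activity-based probe, added after compound pre-incubation. Timing: pre-incubation 45 min, probe exposure 60 min, at 25 °C. Technique: FP readout, ex 525 nm / em 598 nm. Benchmarks: high control S159A mutant with DMSO, low control median of compound wells.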
PRMT1 FP inh = inhibitors of human PRMT1 | Q99873 | recombinant PRMT1, activity-based probe fluorescence polarization | inhibition, % at 2.79 µM | hit rate 1.3% among 370,000 | AID 652257;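 active = inhibition above about 21% made by adding two undisclosed values, limit read from the data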
HTRA1 inh = blocks human HTRA1 serine peptidase. inhibition, % at 5.96 µM. AID 504803. Q92743. recombinant HTRA1, FP-rhodamine activity-based probe, fluorescence polarization. hit rate 0.5% among 340,000; in the data active = inhibition above about 36%;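 note: 0% = enzyme with DMSO and 100% = wells lacking enzyme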
rCAG RNA binder = r(CAG) repeat RNA binding. TO-PRO-1 dye displacement fluorescence. inhibition, % at 3 µM. hit rate 1.3% among 370,000;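 active = inhibition above the plate cutoff, the mean of all test compounds on that plate plus 3 SD, cut at about 35% in these data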;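 note: 0% = DMSO alone and 100% = 100 µM mitoxantrone as full dye displacement; higher means more dye released from RNA so lower well fluorescence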
SIAE inh = inhibitors of human sialic acid acetylesterase SIAE; SIAE FP-Rh probe binding, fluorescence polarization; Q9HAT2; inhibition, % at 9.66 µM; AID 1053197; hit rate 0.69% among 370,000;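 active = inhibition above a cutoff: mean of compounds within the control limits plus 3 SD of those, cut at about 17% in these data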;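 note: 0% = plate median of compound wells and 100% = probe without SIAE protein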
Target sequence (Q9HAT2 whole entry, looked up): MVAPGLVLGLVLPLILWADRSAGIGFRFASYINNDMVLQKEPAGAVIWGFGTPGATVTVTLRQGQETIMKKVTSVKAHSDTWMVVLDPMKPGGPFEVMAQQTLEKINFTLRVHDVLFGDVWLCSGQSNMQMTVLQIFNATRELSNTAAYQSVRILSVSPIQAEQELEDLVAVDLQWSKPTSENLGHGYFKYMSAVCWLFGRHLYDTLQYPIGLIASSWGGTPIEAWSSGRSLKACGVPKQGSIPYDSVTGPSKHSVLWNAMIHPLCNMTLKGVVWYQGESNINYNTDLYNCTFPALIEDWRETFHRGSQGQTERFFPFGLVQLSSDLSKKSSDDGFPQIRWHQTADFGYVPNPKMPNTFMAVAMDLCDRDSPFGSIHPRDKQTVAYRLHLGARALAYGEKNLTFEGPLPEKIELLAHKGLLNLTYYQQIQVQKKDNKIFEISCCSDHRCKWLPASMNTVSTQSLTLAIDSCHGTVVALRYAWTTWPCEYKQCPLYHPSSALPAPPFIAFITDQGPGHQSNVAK
rCAG bind conf = r(CAG) RNA repeat binding, confirmation; shares compounds with rCAG RNA binder; TO-PRO-1 dye displacement fluorescence; inhibition, % at 3 µM; hit rate 70% among 4,300; AID 652065;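 active = inhibition above a per-plate cutoff, the mean inhibition of sample wells plus 3 SD, cut at about 35% in these data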;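 note: loss of TO-PRO-1 fluorescence as compound displaces dye from 1x1 AA loop RNA; 0% = DMSO only wells and 100% = 100 µM mitoxantrone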
DNA CAG counter = counter-screen for rCAG RNA binders: DNA CAG dye complex inhibitors. shares compounds with rCAG RNA binder. d(CAG) DNA oligo TO-PRO-1 dye displacement, fluorescence. inhibition, % at 3 µM. hit rate 94% among 4,300;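 active = inhibition above its plate's cutoff, the mean test-well inhibition plus 3 SD, cut at about 4.8% in these data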;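 note: 0% = DNA dye mix with DMSO and 100% = 100 µM mitoxantrone; hits displace the dye from DNA and so lower well fluorescence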
The depositor's hits bear a star. Shown are actives, neighbours in structure and some others; about 3.5% of the full set was active somewhere.

Results for CC1(C(=O)NS(=O)(=O)c2ccc(Cl)s2)CCN1C(=O)C1(c2ccc(Cl)cc2)CC1 (stereo not drawn) ?
TCR CD3 inh: -9; ABHD4 inh: -1; PRMT1 FP inh: 7; rCAG RNA binder: 54*; SIAE inh: 1; rCAG bind conf: 49*; DNA CAG counter: 14*

How did O=C(NCC(c1cccs1)N1CCOCC1)c1ccccc1NS(=O)(=O)c1cc([N+](=O)[O-])ccc1Cl (stereo not drawn) do in these assays?
TCR CD3 inh: -1; ABHD4 inh: 2; PRMT1 FP inh: -3; HTRA1 inh: 2; rCAG RNA binder: 42*; SIAE inh: 3; rCAG bind conf: 40*; DNA CAG counter: 11*

Results for O=C(O)/C(=C\c1ccc(Cl)c([N+](=O)[O-])c1)c1ccc(S(=O)(=O)N2CCCC2)s1 ?
TCR CD3 inh: 8; ABHD4 inh: 20; PRMT1 FP inh: 23*; HTRA1 inh: -16; rCAG RNA binder: 71*; SIAE inh: -14; rCAG bind conf: 47*; DNA CAG counter: 15*

What do the screens show for `CCCCc1ccc(NC(=S)NCc2cccc(OC)c2)cc1`?
TCR CD3 inh: -12; ABHD4 inh: -39; PRMT1 FP inh: 2; HTRA1 inh: -31; rCAG RNA binder: -2; SIAE inh: -5

Results for O=S1(=O)c2ccccc2-c2c(nnn2Cc2ccccc2)CN1C1CC1 ?
ABHD4 inh: -8; PRMT1 FP inh: 1; rCAG RNA binder: 1; SIAE inh: -7

Results for S=C1NC(c2ccccc2)N2C(=S)NC(c3ccccc3)N12 (stereo not drawn) ?
TCR CD3 inh: 0; ABHD4 inh: 5; PRMT1 FP inh: 16; HTRA1 inh: 3; rCAG RNA binder: 0; SIAE inh: 7

What do the screens show for `CCOn1c(=O)c(-c2cccs2)[n+]([O-])c2ccccc21`?
TCR CD3 inh: 7; ABHD4 inh: 6; PRMT1 FP inh: -2; HTRA1 inh: 27; rCAG RNA binder: 5; SIAE inh: -3

How did COc1ccc(Br)cc1CNC(=O)Cc1c(C(=O)O)[nH]c2ccc(Cl)cc12 do in these assays?
TCR CD3 inh: 12; ABHD4 inh: -13; PRMT1 FP inh: 0; rCAG RNA binder: 58*; SIAE inh: 0; rCAG bind conf: 45*; DNA CAG counter: 11*

Results for COC(=O)C1CN(Cc2cn(Cc3ccc(Cl)cc3)nn2)CCS(=O)(=O)N1Cc1ccccc1 (stereo not drawn) ?
ABHD4 inh: 4; PRMT1 FP inh: 1; rCAG RNA binder: 3; SIAE inh: 1

Results for CN1CCN(C(=O)c2cc3sccc3n2CC(=O)c2ccccc2)CC1 ?
TCR CD3 inh: 0; ABHD4 inh: 10; PRMT1 FP inh: 2; HTRA1 inh: 1; rCAG RNA binder: -5; SIAE inh: 1

How did CC1=CCC[C@@H]2[C@@](C)(CC/C(C)=C/C(=O)O)[C@H](C)CC[C@@]12C do in these assays?
TCR CD3 inh: 1; ABHD4 inh: -18; PRMT1 FP inh: 2; HTRA1 inh: -36; rCAG RNA binder: 45*; SIAE inh: 8; rCAG bind conf: 43*; DNA CAG counter: 8.6*

How did Cc1ccc(-c2csc(NC(=O)c3ccccc3Cl)c2C(=O)O)cc1 do in these assays?
TCR CD3 inh: 8; ABHD4 inh: -12; PRMT1 FP inh: -3; HTRA1 inh: -23; rCAG RNA binder: 46*; SIAE inh: -3; rCAG bind conf: 32; DNA CAG counter: 7.5*

What do the screens show for `O=C(O)/C(=C\c1cccc([N+](=O)[O-])c1)c1ccc(S(=O)(=O)N2CCCCC2)s1`?
TCR CD3 inh: 13; ABHD4 inh: 5; PRMT1 FP inh: 5; HTRA1 inh: -10; rCAG RNA binder: 38*; SIAE inh: -5; rCAG bind conf: 44*; DNA CAG counter: 14*

How did Cc1cc(Cl)ccc1OCC(=O)Nc1ccccc1NS(=O)(=O)c1cccs1 do in these assays?
TCR CD3 inh: 1; ABHD4 inh: -9; PRMT1 FP inh: -2; HTRA1 inh: -8; rCAG RNA binder: 42*; SIAE inh: -2; rCAG bind conf: 51*; DNA CAG counter: 11*

Results for CCOc1ccc2nc(N3C(=O)C(O)=C(C(=O)c4ccco4)C3c3ccco3)sc2c1 (stereo not drawn) ?
TCR CD3 inh: -5; ABHD4 inh: 22; PRMT1 FP inh: 18; HTRA1 inh: 9; rCAG RNA binder: 22; SIAE inh: -2

What do the screens show for `COc1cccc(NC(=O)Cc2cn(C)c3ccccc23)c1`?
TCR CD3 inh: -2; ABHD4 inh: 2; PRMT1 FP inh: -1; HTRA1 inh: -5; rCAG RNA binder: 3; SIAE inh: 0

Results for CCSc1ncc(Cl)c(C(=O)Nc2ccc(S(=O)(=O)Nc3onc(C)c3C)cc2)n1 ?
TCR CD3 inh: 8; ABHD4 inh: -1; PRMT1 FP inh: 3; HTRA1 inh: -3; rCAG RNA binder: 54*; SIAE inh: 0; rCAG bind conf: 29; DNA CAG counter: 6.9*

What do the screens show for `COc1cc(/C=N/NS(=O)(=O)c2ccc(C)c([N+](=O)[O-])c2)cc([N+](=O)[O-])c1O`?
TCR CD3 inh: -1; ABHD4 inh: 13; PRMT1 FP inh: 5; HTRA1 inh: 8; rCAG RNA binder: 11; SIAE inh: -2
